Test results as given in PubChem BioAssay.
A number with no mark means an inactive call. Results filed as inconclusive are left out. Calls of active or inactive are those of the source.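 How the source made its calls, unless noted: active means viability increase at or above a cutoff of the median across tested compounds plus 3 SD (cut at about 8.5% in these data, passing the limit was not always enough); inconclusive means some gains above the cutoff, reason not given; inactive means the rest.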

Experiments:
[1] = OD615 S. cerevisiae growth inhibition, permissive medium, pilot counter-assay, permissive growth control for S. cerevisiae lifespan shortening project (AID 705;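 active means growth inhibition above 25% in both replicates, a cutoff set 3 SD above the mean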); settings: OD615, 24 h, at 10 µM, active compounds read high
Summary of the method: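 assay system = Saccharomyces cerevisiae strain carrying genetically modified DeaD replicative-lifespan system | technique = absorbance (optical density) at 615 nm | buffer or medium = permissive raffinose/galactose medium | timing = cells pre-grown 4 h, then 24 h compound exposure, 30 °C humidified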

[2] = Restrictive medium S. cerevisiae growth inhibition, OD615, pilot screen of yeast lifespan reduction project, restrictive growth control (AID 706;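 active means growth inhibition above a set limit, 3 SD over mean compound inhibition, in both replicates, cut at about 43% in these data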;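 further: modified DeaD lifespan yeast strain shifted to restrictive glucose medium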); settings: OD615, 48 h, at 10 µM, active compounds read high
Summary of the method: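 System: modified S. cerevisiae. Buffer or medium: CSMM-D glucose medium. Incubation: 4 h pre-growth plus 48 h compound exposure, 30 °C. Detection: absorbance (optical density) measured at 615 nm.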

[3] = viability gain of MRP-1-high H69AR cells under doxorubicin, pilot screen, MRP-1 activator project, CellTiter-Glo, duplicate (AID 807); settings: H69AR viability with doxorubicin, CellTiter-Glo luminescence; at 10 µM; active compounds read high;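 further: compound pretreatment 18-22 h then 72 h combined with doxorubicin; 0% = doxorubicin alone and 100% = vehicle without doxorubicin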
[4] = growth suppression of beta-catenin knockout HCT116, pilot screen, human colon tumor cells (AID 823;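 active means cell viability at or below a set limit in both duplicate runs, the limit being the all-compound median minus 4 SD, cut at about 23% in these data, passing the limit was not always enough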;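 further: 0% = wells killed by 20 µM Hyamine and 100% = untreated DMSO cell wells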); settings: CellTiter-Glo, 60 h, at 10 µM, active compounds read low
[5] = growth suppression of PTEN-deleted HCT116, pilot screen, cell-based, HCT116 clonal line, CellTiter-Glo (AID 824;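 active means viability at or below 27.92% in each of two runs, the all-compound median minus 4 SD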;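 further: 0% = 20 µM Hyamine control and 100% = vehicle cell control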); settings: 60 h, at 10 µM, active compounds read low
[6] = inhibitors of the yeast RAM network, pilot screen, dse1pr::URA3 reporter, 5-FOA selection (AID 869;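 active means inhibition over a set limit, the all-compound mean plus 3 SD, in both replicate runs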;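 further: 0% = DMSO wells with no growth and 100% = 10 µM 1-NA-PP1 with full growth; RAM network block rescues cells from 5-FOA so hits raise OD615 growth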); settings: S. cerevisiae dse1pr::URA3 5-FOA growth, OD615, 2 d; at 10 µM; active compounds read high; strain carries analog-sensitive mutant Cbk1 kinase
[7] = RAM signaling pathway blockade in yeast – S. cerevisiae, Pdr1DBD-CYC8 efflux-inhibited sensitized strain, primary screen (AID 1298;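 active means RAM network inhibition above 8.4% in each of two replicates, 3 SD over the compound average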;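 further: 0% = DMSO untreated cells without growth and 100% = 10 µM 1-NA-PP1 full growth; higher means more yeast growth rescued from 5-FOA killing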); settings: S. cerevisiae cbk1-as DSE1-URA3 strain, 5-FOA growth OD615, 2 d; at 50 µM; active compounds read high

SMILES | growth inhibition [1] | growth inhibition [2] | viability increase [3] | viability [4] | viability [5] | inhibition [6] | RAM network inhibition [7]
O/N=C1/CCCSc2ccccc21 | -7.19% | -16.8% | -1.24% | 96.6% | 97.9% | 0.95% | 2.18%
Cc1ccc(Cl)cc1N1CCN(C(=O)COc2ccc(S(=O)(=O)NC(C)C)cc2)CC1 | 4.32% | -7.2% | -4.67% | 37.3% | 54.8% | 1% | 6.06%
c1ccc(N2CCN(c3ncnc4c3oc3ccccc34)CC2)cc1 | -16.2% | 9.12% | -0.47% | 96% | 100% | -0.03% | 8.18%
CCCC(=N)C1=C(O)CC(CC(C)SCC)CC1=O (configuration not stated) | -5.42% | 5.29% | -1.06% | 97.5% | 103% | 0.49% | -1.1%
CCOC(=O)c1sc(NC(=O)c2cc(S(=O)(=O)N3CCOCC3)ccc2C)nc1C | -4.69% | -10.3% | -2.11% | 92.3% | 86.6% | 0.57% | 6.77%
Cc1c(NC(=O)CCCCCN2C(=O)C3C4C=CC(C4)C3C2=O)c(=O)n(-c2ccccc2)n1C (configuration not stated) | 5.03% | 5.79% | -0.51% | 103% | 100% | 0.685% | 2.6%
COc1ccc(CCNC(=O)COC(=O)c2cnc(C)cn2)cc1OC | -8.52% | -14.6% | 1.73% | 106% | 100% | 0.395% | 2.42%
COc1cc(NC(=O)c2cc3c(=O)n(C)c4ccccc4c3n2C)cc(OC)c1OC | 1.8% | 7.94% | -3.3% | 106% | 95.7% | 3.3% | 5.77%
CC1(C)C(=O)OC(c2cc(Br)ccc2O)C(C)(C)C1=O (configuration not stated) | -8.82% | -1.84% | -2.35% | 90.2% | 82.1% | -0.355% | 4.3%
CC1=C(C(=O)Nc2ccccc2)C(c2ccco2)C(C#N)=C(SCc2ccccc2)N1 (configuration not stated) | 9% | 14.5% | -7.63% | 11.8% (active) | 9.06% (active) | 3.18% | 3.38%
CC1=C(C(=O)OCC2CCCO2)C(c2ccncc2)C2=C(CCCC2=O)N1 (configuration not stated) | -16.7% | -8.36% | -1.77% | 98.9% | 98.1% | 2.9% | 1.82%
CCOC(=O)N1CCC(NC(=O)Cn2cc3c(n2)CCCCC3)CC1 | -5.77% | 5.48% | 1.03% | 108% | 98.6% | -0.43% | 0.41%
CC(Oc1ccccc1)C(=O)OCC(=O)NC(=O)NCc1ccco1 (configuration not stated) | -5% | -0.75% | -1.78% | 97.9% | 97.2% | 3.58% | 2.68%
Cc1cc(C)n(-c2nc(NC(C)(C)C)nc(NC(C)(C)C)n2)n1 | -11.5% | 11.4% | -2.08% | 8.58% (active) | 11.2% (active) | 2.85% | 5.62%
Cc1ccc(NC(=O)C2CCCN(S(=O)(=O)c3ccc4c(c3)oc(=O)n4C)C2)nc1 (configuration not stated) | -7.92% | -2.67% | -0.05% | 101% | 101% | 1.09% | -2.07%
COc1cc(NC(=O)c2onc(C)c2Cl)c(OC)cc1Cl | -3% | -6.72% | -5.82% | 91.7% | 94.5% | 1.35% | 3.23%
CCOC(=O)C1=C(C)NC(=O)NC1c1ccc(N(C)C)cc1 (configuration not stated) | -12.3% | -5.65% | -2.7% | 96.9% | 92.9% | 2.35% | 5.85%
COCc1cc(C)nc2sc(C(=O)Nc3nccs3)c(N)c12 | -7.22% | 11.6% | -5.32% | 109% | 97.5% | 0.145% | 2.07%

SMILES | growth inhibition [1] | growth inhibition [2] | viability increase [3] | viability [4] | viability [5] | inhibition [6] | RAM network inhibition [7]
O=C(CN1CCN(c2ccccc2F)CC1)c1ccc2cc[nH]c2c1 | -12.6% | -6.94% | -4.1% | 100% | 84.7% | 2.02% | 0.99%
Cc1c(/C=N/n2cnnc2)c2ccccc2n1C | -2.21% | 11.6% | -1.49% | 98.7% | 95.3% | -0.13% | 4.77%
O=C(CSc1nnc(-c2ccccc2Cl)o1)N1CCCCC1 | -8.71% | 7.85% | 1.04% | 95.1% | 97.6% | 0.32% | 0.36%
COc1ccc(-c2nc(CS(=O)CC(=O)N3CCc4ccccc4C3)c(C)o2)cc1 (configuration not stated) | 2.66% | 32.7% | -2.66% | 85.6% | 88.8% | 1.13% | 3.48%
O=C(CSc1ccc2nnc(-c3ccc(Cl)cc3)n2n1)N1CCN(c2ccccc2)CC1 | 20.5% | 63.7% (active) | -3.11% | 96.6% | 85.5% | -0.195% | 3.08%
NC(=O)c1cc(S(=O)(=O)Nc2cccc(F)c2)co1 | -17.4% | -9.41% | -0.8% | 103% | 103% | 1.69% | 2.85%
O=C(Cn1c2c(c(-c3ccccc3)cc1=O)CCCC2)N1CCCCCC1 | -10.5% | -10.3% | -3.64% | 48.8% | 49% | 1.49% | -0.37%
COc1ccc(N2C(=O)C3CCCN3C2c2cc(OC)c(OC)cc2OC)cc1 (configuration not stated) | 8.35% | 5.12% | -3.74% | 102% | 90.4% | 0.47% | 7.38%
CN(CCCNC(=O)Cn1cc2c(n1)CCCC2)C1CCCCC1 | -2.1% | -0.155% | -3.43% | 99.2% | 90.2% | -1.29% | 1.23%
Cc1ccc(N(CC(O)CN2CCCC2)S(=O)(=O)c2ccccc2)cc1 (configuration not stated) | -1.29% | -3.1% | -2.89% | 94.2% | 91.2% | -0.105% | 5.78%
CCC(=O)NC(c1ccccc1)c1nc2ccccc2[nH]1 (configuration not stated) | -12.9% | -14.2% | -0.96% | 100% | 97.4% | 1.48% | 0.62%
Cc1ccc(-c2nc3ncccc3o2)cc1NC(=O)Cc1ccc(Cl)cc1 | -17.4% | -10.8% | -4.9% | 81.8% | 82.9% | 2.07% | 1.75%
COc1cccc(N2C(=O)C3ON(c4ccccc4)C(c4cccs4)C3C2=O)c1 (configuration not stated) | -13% | 15.5% | -0.83% | 107% | 97.8% | 2.65% | 4.23%
COc1ccccc1C(=O)NCc1ccc2c(c1)OCO2 | -21.2% | -10.3% | 0.91% | 107% | 107% | 0.52% | 2.54%
C=CCn1c(C)c(C(C)=O)c(SC)nc1=S | -2.37% | 17.1% | -1.99% | 101% | 99.8% | 0.34% | 5.32%
Cc1ccc(C2CC(c3ccc(Cl)cc3)n3nc(N)nc3N2)cc1 (configuration not stated) | 1.88% | 7.93% | -0.27% | 93.9% | 93.5% | 1.9% | 8.2%
Cn1c(NC(=O)c2ccccc2C(F)(F)F)cc(=O)n(C)c1=O | -16.9% | -8.93% | -2.06% | 95.3% | 90.7% | 0.785% | -1.32%
Nc1nc(Nc2cccc(F)c2)nc2ccccc12 | -11.6% | -30.8% | -5.76% | 70.3% | 67.6% | 1.88% | 4.92%
